Assay outcomes as filed in PubChem BioAssay.
Shown are actives, neighbours in structure and some others; about 1.6% of the full set was active somewhere.
Cardio protect – myocardial damage modulation in H9c2 cells; protection from H2O2 cell death, % at 20 µM; H9c2 cardiomyocytes, H2O2 injury protection, ATPLite, 2 h; AID 588492; 0.63% of 360,000 active;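 active means compounds giving at least 50% protection of heart cells from peroxide-induced death in the single-dose screen, raw or plate-pattern-corrected value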
ASAP1 GAP inh – ASAP1 ArfGAP inhibition; ASAP1-stimulated ARF1 GTP hydrolysis, GDP FP detection; inhibition, % at 16.5 µM; 0.19% of 360,000 active; in the data active means inhibition above about 25%
Target sequence (Q9ULH1 325-724 limits assumed): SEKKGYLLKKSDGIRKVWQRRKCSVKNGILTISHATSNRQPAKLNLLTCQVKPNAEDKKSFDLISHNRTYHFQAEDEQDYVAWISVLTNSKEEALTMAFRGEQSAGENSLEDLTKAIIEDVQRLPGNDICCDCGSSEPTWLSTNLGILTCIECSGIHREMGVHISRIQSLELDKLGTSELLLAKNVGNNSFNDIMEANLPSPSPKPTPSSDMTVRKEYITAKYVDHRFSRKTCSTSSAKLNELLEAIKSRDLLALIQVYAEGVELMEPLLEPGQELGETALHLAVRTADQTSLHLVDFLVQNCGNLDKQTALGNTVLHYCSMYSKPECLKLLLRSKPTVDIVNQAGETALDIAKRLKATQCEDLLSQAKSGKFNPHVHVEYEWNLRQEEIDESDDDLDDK
ARFGAP1 inh – inhibitors of rat ARFGAP1. Arfgap1-stimulated ARF1 GTP hydrolysis, GDP FP detection. 0.26% of 360,000 active. AID 651572. inhibition, % at 16.5 µM. Q62848;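 active means inhibition above a per-plate limit, mean inhibition of low control wells plus 3 SD, cut at about 25% in these data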
Target sequence (Q62848 1-136 limits assumed): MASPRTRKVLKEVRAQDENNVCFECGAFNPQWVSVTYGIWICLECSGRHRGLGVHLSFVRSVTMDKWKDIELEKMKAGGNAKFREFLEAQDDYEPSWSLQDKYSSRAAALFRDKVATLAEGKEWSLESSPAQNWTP
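Material: truncated rat Arfgap1 GAP domain; Incubation: compound-enzyme preincubation 20 min, reaction 120 min, detection 60 min, 25 °C; Read-out: percent inhibition of Arfgap1-stimulated GTP hydrolysis; Technique: FP, GDP Alexa 633 tracer displaced from anti-GDP antibody, 620/688 nm; Controls: No-Arfgap1 wells (100%) versus DMSO full-reaction wells (0%); Replication: single well per compound.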
Neddylation inh – blocks human cullin neddylation; inhibition, % at 25 µM; AID 651699; TR-FRET cullin neddylation, biochemical; 0.58% of 360,000 active; in the data active means inhibition above about 36%
Hits are given with their value; i = inactive; nt = not tested or not shown; + = active, no number.

SMILES	Cardio protect	ASAP1 GAP inh	ARFGAP1 inh	Neddylation inh
O=C(CNC(=O)C(c1ccccc1)c1ccccc1)N/N=C/c1ccc(O)cc1O	56	i	i	i
CCCCNC(=O)C1(C)CCN1C(=O)c1ccc(OC)c(C(F)(F)F)c1 (stereo not drawn)	i	i	i	i
O=c1cc(-c2ccc(O)c(O)c2)oc2cc(O)cc(O)c12	62	i	i	i
COc1cccc(-c2nn(-c3ccccc3)cc2C(=O)Nc2nccs2)c1	63	i	i	i
CCOC(=O)Cc1csc(NC(=O)NC2(C(F)(F)F)Oc3cc(Cl)c(Cl)cc3O2)n1	57	i	i	i
CCCC(=O)NCc1ccc2c(c1)cc(C)n2C	i	i	33	i
O=C(C(=O)N1CCN(C(=O)C2CCC2)CC1)c1cccc(C(F)(F)F)c1	nt	i	i	nt
CCCCCCCCN1C(=O)[C@H](CC(=O)NCc2cccc(C(F)(F)F)c2)C[C@@]2(C(=O)OC)CCCCC=C12	nt	i	i	i
Cn1nc(C(C)(C)C)cc1C(=O)NCC1CCN(C(=O)C(=O)c2cc3ccccc3o2)CC1	nt	i	i	nt
Cc1ccc(C(=O)Nc2nc(-c3ccccn3)cs2)cc1S(=O)(=O)N1CCOCC1	73.4	i	i	i
CC(=O)c1cccc(-c2cnc3c(NC=O)cc(-c4ccc(C(=O)N5CCOCC5)cc4)cn23)c1	i	i	i	i
Cc1cccc(NC(=O)c2nc[nH]c2C(=O)NCCCCCCNC(=O)c2[nH]cnc2C(=O)Nc2cccc(C)c2)c1	95	i	i	i
CCCCCCCCCC[n+]1cccc2c3ccccc3ccc21	i	i	i	55.6
CCC(C)(O)c1[nH]c2ccc(C#N)cc2c1C (stereo not drawn)	i	i	i	i
COC(=O)c1cc2c(c3c4cc(F)ccc4n(S(=O)(=O)c4cccc(C)c4)c13)C(=O)N(C)C2	nt	i	i	nt
NC(=O)COc1ccc2oc(=O)cc(-c3cc4ccccc4o3)c2c1	71	i	i	i
Oc1ccc(CN2CCCc3ccccc32)c2cccnc12	56	nt	nt	nt
COc1ccc(F)cc1-c1cc(NC=O)c2ncc(-c3cc(OC)c(OC)c(OC)c3)n2c1	i	i	i	i
O=S(=O)(Nc1nc2ccccc2nc1Nc1ccc2c(c1)OCCO2)c1cccs1	i	i	i	42
CCOC(=O)CSc1nc2ccccc2c(=O)[nH]1	58	i	i	i
CC(C)(C)C(=O)/C=c1\s/c(=C\c2ccc(-c3ccc([N+](=O)[O-])cc3)o2)c(=O)n1CC(=O)NC(N)=O	52.5	i	i	i
COc1cc(-c2nnc(-c3ccc(N4CCOCC4)cc3)o2)cc(OC)c1OC	53	i	i	nt
O=C(NC1CC1)C1CC(=O)N(c2ccccc2)C1 (stereo not drawn)	i	i	i	i
Cc1ccc(-n2nc(C)c3c(C)c(CCC(=O)NCC4CCCO4)c(=O)n(C)c32)cc1 (stereo not drawn)	i	i	i	i
O=C1c2ccccc2NC(c2cc(Cl)cc(Cl)c2O)N1CCc1ccccn1 (stereo not drawn)	nt	i	i	nt
SMILES	Cardio protect	ASAP1 GAP inh	ARFGAP1 inh	Neddylation inh
CCN(CC)C(=O)c1ccc(-c2nnc(Nc3ccc(O)cc3)c3ccccc23)cc1	59	i	i	i
CN(CC(=O)Nc1ccccc1Cl)C(=O)COC(=O)c1ccc(-c2ccc(O)cc2)cc1	i	i	i	31
CCn1c(=O)c(C(=O)NCCc2ccc(Cl)cc2)c(O)c2ccccc21	i	i	i	i
CC(Oc1ccc(F)cc1)C(=O)Nc1nc(-c2ccccn2)cs1 (stereo not drawn)	66.8	i	i	i
COC(=O)Oc1ccc(/C=C/C(=O)OC(C)C)cc1OC(=O)OC	54.1	i	i	i
CC(C)(C)c1ccc(OCCn2nc(C(=O)O)c3ccccc3c2=O)cc1	i	i	i	i
COC(=O)C1C(O)=C(C=Nc2ccccc2)C(=O)CC1(C)C (stereo not drawn)	i	i	i	i
CCOc1ccccc1NC(=O)c1oc2ccccc2c1NC(=O)C1CCCO1 (stereo not drawn)	52	i	i	nt
COc1ccccc1C(=O)NCC(=O)N/N=C/c1cc(Br)ccc1OC(=O)/C=C\c1ccco1	88	i	i	i
COC(=O)C1=C(C)NC2=C(C(=O)CC(C)(C)C2)C1c1cnn(C)c1C (stereo not drawn)	i	i	i	40
CCOC(=O)C1CCCN(C(=O)CCC(=O)Nc2ccc3nc(N4CCOCC4)cc(C)c3c2)C1 (stereo not drawn)	59.0	i	i	nt
O=C1c2ccccc2NC(c2cccc([N+](=O)[O-])c2)N1O (stereo not drawn)	i	i	i	i
C[n+]1cccc(NC(=O)c2ccccc2)c1	nt	i	i	i
COC(=O)[C@]12C[C@H](CC(=O)N3CCCCC3)C(=O)N(Cc3ccc4c(c3)OCO4)C1=C[C@H](C(C)(C)C)O[C@@H]2C	nt	i	i	nt
O=C(NNC(=O)c1cccnc1SCc1cccc([N+](=O)[O-])c1)c1ccc(F)cc1	i	i	i	i
O=C(CNC(=O)c1ccc(F)cc1)N/N=C/c1cc(Br)ccc1OC(=O)/C=C/c1ccco1	80	i	i	i
Cc1ccc(C(c2c(C)n(C)n(-c3ccccc3)c2=O)c2c(C)n(C)n(-c3ccccc3)c2=O)s1	59	i	i	i
Cn1c(=O)c2[nH]c(NN=Cc3cccc(Br)c3)nc2n(C)c1=O	50	i	i	i
C=CCOC(=O)COc1ccc2c(C)c(C)c(=O)oc2c1C	i	i	i	41
O=C1NC(c2cccs2)Nc2ccccc21 (stereo not drawn)	66	i	i	i
CCN1C(=O)/C(=C2\SC(N3CCOCC3)=NC2=O)c2ccccc21	i	i	i	i
C[C@H](O)[C@@]1(O)CC[C@H]2[C@@H]3CC[C@@H]4C[C@H](O)CC[C@]4(C)[C@H]3CC[C@@]21C	i	i	i	i
CCC(=O)N1CCN(c2ccccc2NC(=O)COc2cc(C)ccc2C(C)C)CC1	55	i	i	i
c1ccc2c(c1)OCc1nccn1-2	nt	i	i	nt
CCOC(=O)CSc1nc2sc(C)c(C)c2c(=O)[nH]1	52	i	i	i
CCC(CC)NC(=O)COC(=O)c1ccc(OCC(=O)Nc2ccccc2OC)c(OC)c1	i	i	i	i
CC(C)N1C(=O)S/C(=C/c2ccc3c(c2)n(C)c(=O)n3C)C1=O	63	i	i	i
Cc1[nH]n2c(=O)c3c(nc2c1-c1ccc(Cl)cc1)CCC3	54	nt	nt	nt
COC(=O)[C@]12C[C@H](CC(=O)N3CCCC3)C(=O)N(Cc3ccc4c(c3)OCO4)C1=C[C@H](C(C)(C)C)O[C@@H]2C	nt	i	i	nt
Cc1c(/C=N/NC(=O)c2ccc(O)cc2)c2ccccn2c1C(=O)c1ccc(F)cc1	54	i	i	i
